Measurements gathered from unrelated publications.
Cell line: 786-0
Effect on: cell growth or viability

SMILES | test | setting | endpoint | value
CC1=CC(=O)C(C(C)C)=CC1=O | CCK-8 | 48 h | IC50 | 43000 nM
COc1ccc(C(=O)/C=C/c2cc3c(cc2Br)OCO3)cc1S(N)(=O)=O | SRB | 10 µM | inhibition | 140%
COc1ccc(-c2ccc(-c3ccc(C(=N)N)nc3)s2)cc1Cl | – | – | GI50 | 2000 nM
S=C([S][Au-][P+](CCCCCC[P+]([Au-][S]C(=S)n1cccn1)(c1ccccc1)c1ccccc1)(c1ccccc1)c1ccccc1)n1cccn1 | – | – | GI50 | 9800 nM
COc1ccc(C(=O)/C=C/c2ccccc2Br)cc1S(N)(=O)=O | SRB | 48 h | GI50 | 1800 nM
Cc1cc(C)n(C(=S)[S][Au][PH](CCCCCC[PH]([Au][S]C(=S)n2nc(C)cc2C)(c2ccccc2)c2ccccc2)(c2ccccc2)c2ccccc2)n1 | – | – | GI50 | 3100 nM
COc1cc(-c2ccc(-c3ccc(C(=N)N)nc3)s2)cc(OC)c1OC | – | – | GI50 | 2120 nM
CCCc1c(Sc2ccc(C(=O)N[C@@H](CCC(=O)O)C(=O)O)cc2)[nH]c2nc(N)nc(N)c12 | – | – | GI50 | ≤ 10 nM
COc1cccc(Oc2ccccc2NC(=O)CNC(=O)c2cccc3ccccc23)c1 | SRB | 48 h | GI50 | 490 nM
CC(C)c1c(Sc2ccc(C(=O)N[C@@H](CCC(=O)O)C(=O)O)cc2)[nH]c2nc(N)nc(N)c12 | – | – | GI50 | 5580 nM
CC(=O)O[C@H]1C(=O)[C@@]2(C)[C@H]([C@H](OC(=O)c3ccccc3)[C@]3(O)C[C@H](OC(=O)[C@H](O)[C@@H](NC(=O)c4ccccc4)c4ccccc4)C(C)=C1C3(C)C)[C@]1(OC(C)=O)CO[C@@H]1C[C@@H]2O | – | 110 h | IC50 | 5 nM
